Assays:
EAAT2 protein expression = settings: mice, intraperitoneal injection; cited from earlier work
EAAT2 = settings: cited from earlier work
[1] = tested on: EAAT2 protein expression (human EAAT2 transcripts with the 1091-nucleotides 5′ UTR); test: Cell-based ELISA for EAAT2 protein expression in PA-EAAT2 cells; settings: retinoic acid 1.5 μg/mL, 384-well format, vs DMSO
In short: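 PA-EAAT2 cells at 8000/well, grown 36 h in 2% FBS DMEM with geneticin, then switched to serum-free DMEM/geneticin and exposed 72 h (0.20% DMSO final). Fixed 2 h in 4% formaldehyde; peroxide quench, milk block; rabbit anti-EAAT2 1:2000 overnight at 4°C, HRP anti-rabbit 1:6000 for 2 h; chemiluminescence read at 40 min. % activation vs DMSO wells; EC50 from 12-point 3-fold series, […], quadruplicate.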

In the case of `CO/N=C(\C(=O)N[C@@H]1C(=O)N2C(C(=O)O)=C(CSc3nc(=O)c(=O)[nH]n3C)CS[C@H]12)c1csc(N)n1` [ceftriaxone, Ceftriaxone], the “induction of EAAT2 protein expression or glutamate uptake activity” value (EAAT2 protein expression) is given as “only slightly induces”.

In the case of `C[C@]12C[C@H](O)[C@H]3[C@@H](CCC4=CC(=O)CC[C@@]43C)[C@@H]1CC[C@@H]2C(=O)CO` [corticosterone], the “translational activator of EAAT2” value (EAAT2) is listed as “translational activator of EAAT2”.

In the case of `CC1=C(/C=C/C(C)=C/C=C/C(C)=C/C(=O)O)C(C)(C)CCC1` [retinoic acid], the “PA-EAAT2 cell signal increase” value [1] is reported as 2- to 3.5 fold.

From PMC3016154 (Journal of biomolecular screening, 2010)
